From the RNAGym collection of RNA variant scans (doi:10.1126/science.aae0568)
Variants at the floor of the assay were thinned out.

B1: tRNA (parent)
chain: GUUCCGUUGGCGUAAUGGUAACGCGUCUCCCUCCUAAGGAGAAGACUGCGGGUUCGAGUCCCGUACGGAACG

Variants of: B1
Assay: yeast fitness relative to wild type (ratio to wild type); higher = fitter; tRNA-Arg(CCU), competitive growth, 37 C, YPD
Method in brief: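 Variants of the tRNA-Arg(CCU) gene were chemically synthesised with a 3% per-site mutation rate across 69 sites and placed at the native genomic locus in Saccharomyces cerevisiae. Six parallel replicates of the pooled strains were competed in YPD at 37°C for 24 hours, and gene amplicons from the start and end populations were read by 100-nucleotide paired-end sequencing. Darwinian fitness relative to wild type was derived from changes in genotype frequencies. Genotypes required ≥ 100 starting reads, and estimates < 0.5 were set to 0.5.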

Variant	yeast fitness
GUUCCGUUGGCGUAAUGGUAACGCCUCUCCCUCCUAAGGAGAAGACUGCGGGUUCGAGUCCCGUAGGGAACG [G25C C66G]	0.639
GUUCCGUUGGCGUAAUGGUUACGCGUUUCCCCCCUAAGGAGAAGACUGCGGCUUCGAGUCCCGUACGGAACG [A20U C27U U32C G52C]	≤ 0.5
GUUCGGUUGGCGUAAUGGUAACGCGUCUCCCUCCUAAGGAGAAGACUGCGGGUUCAAGUCCCGUACGGAACG [C5G G56A]	0.975
GUUCCGGUGGCGUAAUGGUAACGCCUCUCCCUCCUAAGGAGAAGACUGCGGGUUCGACUCCCGUACGGAACG [U7G G25C G58C]	0.558
GUUCCGUUGGCGUAAUGGUAAAGGGUCUCCCUCCUAAGGAGAAGCCUGCGGGUUCGAGUCCCGUACGGAACG [C22A C24G A45C]	0.564
GUUCCGUUGGCGUAAUGGUAAUGCGUCUCCCUCCUAAGGAGAAGACUGCGGGUUCGACUCCCGUCCGGAACG [C22U G58C A65C]	≤ 0.5
GUUCCGUUGGCGUGAUGGUAUCGCGUCUCCCUCCUAAGGAGAAGACUGCGGGUUCGAGUCCGGUACGGAACG [A14G A21U C62G]	≤ 0.5
GUUCCGUUGGCCUAAUGGUAACGCGUCUCCCUCCUAAGGAGAAGACUGCUGGUUCGAGUCCCGUACGGAACG [G12C G50U]	0.836
GUUCCGUUGGCGUAAUGGCAACGCGUUUGCCUCAUAAGGAGCAGACUGCGGGUUCGAAUCCCGUGCGGAACG [U19C C27U C29G C34A A42C G58A A65G]	≤ 0.5
GUUCCGUUGGCGUAAUGGUAACGCGCCUCCCACUUAACGAGAAGACUGCGAGUUCGAGUUCUGUACGGAACG [U26C U32A C34U G38C G51A C60U C62U]	≤ 0.5
GUUCCGUUGGCGUAAUGGUAACGUGCCUCCCUCCUAAGGAGAAGACUGCGGGUUCGAGUCCCGUACGGAUCG [C24U U26C A70U]	0.678
GUUCCGUUGGCGUAAUGGUAACGCGGCUCCCUCCUAAGGAGAAGACUGCGCGUUCGACUCCCGUACGGAACG [U26G G51C G58C]	0.54
GUUCCGUUGGCGUAAUGGUCAUGCGUCUCCCUCCUAAGGUGAAGACUGCGGGUUCGAGUCCCGUGCGGCACG [A20C C22U A40U A65G A69C]	≤ 0.5
GUUCCGUUGGCGUAAUGGUAACGCGUCUCUCUCCUAAGGAGAAGACUGCCGGUUCGAGUCGCGUACGGAACG [C30U G50C C61G]	≤ 0.5
GUUCCGUUAGCCUAAUGGUAACGCGUCUCCAUGCUAAGGAGAAGGCUGCGGGUUCGAGUCCCGUACGGAUCG [G9A G12C C31A C33G A45G A70U]	≤ 0.5
GUUCUGUUGGUGUAAUGGUAACGCGUCUCCCUCCUAAGGAGAAGACUGCGGGUUCGAGUCCUGUACGAAACG [C5U C11U C62U G68A]	≤ 0.5
GUUCCGUUGGCGUAAUGGUAACCCGUCUCGCUCCUAUGGAGAAGCGUGCGGGUUCGAGUCCCGUACGGAACG [G23C C30G A37U A45C C46G]	≤ 0.5
GUUCCGUUGGCGUAAUGGUAAUGCGUCUCCCUCCUAAGGAGAAGACUGCGGGUCCGAGUCCCGUACAGAACG [C22U U54C G67A]	≤ 0.5
GUUCCGUUGGUGUAACGGUAACGCGUCCCCCUCCUAAGGAGACGACUGCGGGUUCGAGUCCCGUACGGAACG [C11U U16C U28C A43C]	≤ 0.5

Variant	yeast fitness
GUUCCGUUGGCGUAAUGGUAACGCGUCUCCCUCCUAAGGAGAAGACUGCGGGUUGGAGUCCCAUACGGAACG [C55G G63A]	0.622
GUUCCGUUGGCGUAAUGGUAACGCGUCUCCAUCGUAAGGAGAAGACUGCGGGUUCGAGUCCCGUACGGAACG [C31A C34G]	≤ 0.5
GUUCCAUUGGCGUGAUGGUAACGCGUCUCCCUCCUAAGGAGAAGACUGUGGGUUCGAGUCCCGUACGGAACG [G6A A14G C49U]	0.57
GUUCCGUUAGCGUAAUGGUAACGCGUCUCCCUCCUAAGGAAAAGACUGCGGGUUCGAGUCCCGUACGGAACG [G9A G41A]	1.02
GUUCCGUUGCCGUAAUGGUAACGCGUCUCCCUCCGAAGGAGACGACCGCGGGUUUGAGUCCUGUACGGCACG [G10C U35G A43C U47C C55U C62U A69C]	≤ 0.5
GUUCCGUUGGCGCAAUGGUAACGCAUCUCCCUGCUAAGGACAAGACUGCGGGUUCGAGUCGCGUUCGGAACG [U13C G25A C33G G41C C61G A65U]	≤ 0.5
GUUCCCUUGGCGUAAUGGUAACGCGUCUCCCUCCUAGGGUGAAGCCUGCGGGUUCGAGUGCCGUACGGAACG [G6C A37G A40U A45C C60G]	≤ 0.5
GUUCCGUCGGCGUAAUGGUAACGCGUCUCCCUCCUAAGGAGAAGAAUGCCGGUUCGAGUCCCGUACGGAACG [U8C C46A G50C]	0.567
GUUCCGUUGGCGUAAUGGUAACGCAUCUCGCUCCUAAGGAGAAGACUGUGGGUUCGAGUCCCGUACGGAACG [G25A C30G C49U]	0.594
GUUCCGUUGGCGUAAAGGUAAUGCGUCUCCCUCCUAAGGAGAAGACUACGGGUUCGAGUCCCGUACGGAACG [U16A C22U G48A]	0.631
GUUCCGUUGGCGUAAUAGUAACGCGUCUCCCUCCUAAGGAGUAGACUGCGGGUUCGAGCCCCGUACGGAACG [G17A A42U U59C]	≤ 0.5
GUUCCGUUGGCGUAAUGGUAACGCGUCUCCUUCCUAACGAGAAGACUGCGGGUUCGAGUCCCGUACGGAACG [C31U G38C]	0.845
GUUCCGUUGGCGUAAUGGUCACGCGUCUCCCUCCUAAGGAGAACACUGCGGGUUCGAGUCUCGUACGGAACG [A20C G44C C61U]	0.56
GUUCCGUUGGCGUCAUGGUAACGCAUCUCCCUCCUAUGGAGGAGACUGCGGGUUCGAGUCCCGUACGGAACG [A14C G25A A37U A42G]	≤ 0.5
GUUCCGUAGGCGUAAUGGUUACGCGUCUCCUUCCUAAGGAGAAGGCUGCGGGUUCGAGUCCCGUACGGAACG [U8A A20U C31U A45G]	≤ 0.5
GUUCCGUUGGCAUAAUCGUAACGCGUCUCCCUCCUAAGGAGAAGAUUGCGGGUUCGAGUCCCGUACGGAACG [G12A G17C C46U]	≤ 0.5
GUUCAGUUGGCGUAGUGGUAACGCGUCUCCCUCCUAAGGAGAAGACUGCGGGUUCGAGUCACGUACGGAACG [C5A A15G C61A]	≤ 0.5
GUUCCGUUGGCGUAAUGGUAACGCGUCUCCCUCCUAAGGAGCAGACUGCGGGUUCGAGUCCCGUGGGGAACG [A42C A65G C66G]	≤ 0.5
